# Laboratory results published in ChEMBL document CHEMBL4014311, “Discovery of a Hepatitis C Virus NS5B Replicase Palm Site Allosteric Inhibitor (BMS-929075) Advanced to Phase 1 Clinical Studies” (J Med Chem, 2017).
# Active and inactive are the calls of the source. The calls are words filed in the database; no cut-off is given here.
# What was measured:
# Hepatitis C virus [1] = test: Antiviral activity against HCV genotype 1a infected in human HuH7 cells after 3 days by luciferase reporter assay; format: functional, cell-based, Hepacivirus hominis, subtype 1a; settings: Hepatitis C virus, subtype 1a, Huh-7, 72 h; read-out: EC50
# [2] = Half life in rat liver microsomes; format: ADME, microsome
# [3] = Membrane permeability at pH 7.4 by PAMPA; format: physicochemical; settings: read-out: permeability
# [4] = Drug uptake in Sprague-Dawley rat liver at 6 mg/kg, po via gavage after 6 hrs by LC-MS/MS analysis; format: ADME, organism-based; settings: read-out: Drug uptake
# Method in brief: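 Fasted rats were dosed orally in 90:10 PEG-400/ethanol; 6 h livers came from satellite animals. In the screening variant, n = 2 and plasma was taken to 6 h with livers at the terminal point. Livers were rinsed, blotted, weighed and homogenized in 2 volumes of 80% acetonitrile in HBSS per gram, then centrifuged. Supernatant and plasma were analysed by LC/MS/MS.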
# Cytochrome P450 2C8 = target: T1, Cytochrome P450 2C8 (Homo sapiens, UniProt P10632); test: Inhibition of microsomal CYP2C8 (unknown origin); format: ADME
# T1 sequence (P10632 whole entry): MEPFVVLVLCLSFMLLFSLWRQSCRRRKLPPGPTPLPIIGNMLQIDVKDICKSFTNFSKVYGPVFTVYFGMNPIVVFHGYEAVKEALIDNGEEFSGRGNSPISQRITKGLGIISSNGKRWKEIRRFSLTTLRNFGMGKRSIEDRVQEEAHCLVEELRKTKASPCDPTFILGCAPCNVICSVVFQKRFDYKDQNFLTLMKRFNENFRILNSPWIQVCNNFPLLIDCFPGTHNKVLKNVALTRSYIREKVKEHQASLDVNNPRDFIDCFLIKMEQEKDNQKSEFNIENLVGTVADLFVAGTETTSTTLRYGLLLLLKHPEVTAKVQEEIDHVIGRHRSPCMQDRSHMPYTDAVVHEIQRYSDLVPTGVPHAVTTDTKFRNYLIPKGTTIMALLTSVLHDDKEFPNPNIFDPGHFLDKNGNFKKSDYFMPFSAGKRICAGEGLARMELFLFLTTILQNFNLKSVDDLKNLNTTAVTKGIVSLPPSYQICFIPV
# [5] = Half life in dog liver microsomes; format: ADME, Canis lupus familiaris, microsome
# [6] = Half life in monkey liver microsomes; format: ADME, Macaca mulatta, microsome; settings: rhesus monkey
# [7] = target: T2, Voltage-gated inwardly rectifying potassium channel KCNH2 (Homo sapiens, UniProt Q12809); test: Inhibition of human ERG by thallium flux assay
# [8] = Ratio of plasma concentration in human at 25 mg up to 14 days to EC50 for HCV genotype 1b NS5B C316N mutant infected in human HuH7 cells
# Method in brief: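 Randomized, double-blind, placebo-controlled Phase I multiple ascending dose study in healthy volunteers. Oral amorphous solid dispersion formulation, 30% drug loading, given daily for 14 days at doses up to 400 mg/day. Human plasma exposure was measured and set against the replicon EC50.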
# Canis familiaris = test: Toxicity in dog up to 100 mg/kg, po administered as single dose measured up to 2 weeks; format: organism-based, Canis lupus familiaris; settings: in vivo, 336 h
# [9] = Lipophilicity, log D of the compound at pH 6.5 by shake flask method; format: physicochemical; settings: buffer
# [10] = Clearance in Sprague-Dawley rat at 2 mg/kg, iv by LC/MS/MS analysis; format: ADME, organism-based; settings: in vivo
# Method in brief: (§1)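 A 10 min constant-rate jugular vein infusion was given in 90:10 PEG-400/ethanol (v/v), n = 3 rats. Plasma was sampled predose and at 10, 15, 30, 45, 60 min and 2, 4, 6, 8, 24 h, then assayed by LC/MS/MS. Clearance and apparent terminal t1/2 were estimated by noncompartmental analysis.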
# [11] = Half life in Sprague-Dawley rat at 2 mg/kg,iv by LC/MS/MS analysis; format: ADME, organism-based; settings: Sprague-Dawley, in vivo; method in brief: as §1
# [12] = Volume of distribution at steady state in Sprague-Dawley rat at 2 mg/kg, iv by LC/MS/MS analysis; format: ADME, organism-based; settings: Sprague-Dawley, in vivo, read-out: Vdss
# Method in brief: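 Rats received a 2 mg/kg IV dose in 90:10 PEG-400/ethanol as a 10 min constant-rate jugular infusion. Blood collected predose and at 10, 15, 30, 45, 60 min and 2, 4, 6, 8, 24 h; n = 3. Plasma analyzed by LC/MS/MS. Vss derived by noncompartmental analysis of IV data.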
# [13] = Cmax in Sprague-Dawley rat at 6 mg/kg, po administered via gavage by LC/MS/MS analysis; format: ADME, organism-based; design: dose 6 mg/kg, route oral; settings: in vivo
# Method in brief: (§2)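 Rats were fasted overnight with free access to water, then dosed by gastric gavage with an […] solution in 90:10 PEG-400/ethanol (v/v), n = 3 per group. EDTA plasma was sampled predose and at 15, 30, 45, 60 min and 2, 4, 6, 8, 24 h, then assayed by LC/MS/MS. Parameters come from noncompartmental analysis: Cmax observed directly, AUC by linear/log trapezoidal summation, F as dose-normalized PO/IV AUC ratio.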
# Hepatitis C virus [14] = test: Antiviral activity against HCV genotype 1b infected in human HuH7 cells at >= 10 times antiviral EC50 after 3 days by luciferase reporter assay; format: functional, cell-based; settings: Hepacivirus hominis
# [15] = Oral bioavailability in Sprague-Dawley rat at 6 mg/kg by LC/MS/MS analysis; format: ADME, organism-based; settings: in vivo; method in brief: as §2
# Hepatitis C virus [16] = test: Antiviral activity against HCV genotype 2b infected in human HuH7 cells after 3 days by luciferase reporter assay; format: functional, cell-based, Hepacivirus hominis; settings: Huh-7, 72 h
# [17] = Protein binding in human serum; format: ADME, cell-free; settings: read-out: PB (converted)
# Hepatitis C virus [18] = test: Ratio of EC50 for HCV genotype 1b infected in human HuH7 cells in presence of 40% human serum to EC50 for HCV genotype-1b infected in human HuH7 cells; format: functional, Hepacivirus hominis
# Hepatitis C virus [19] = test: Ratio of EC50 for HCV genotype 1a infected in human HuH7 cells in presence of 40% human serum to EC50 for HCV genotype 1a infected in human HuH7 cells; format: functional, Hepacivirus hominis, subtype 1a
# Hepatitis C virus [20] = test: Antiviral activity against HCV genotype 1b infected in human HuH7 cells co-treated with daclatasvir/asunaprevir after 3 days by luciferase reporter assay; format: functional, cell-based; settings: Hepacivirus hominis
# [21] = Protein binding in dog serum; format: ADME, cell-free, Canis lupus familiaris; settings: read-out: PB (converted)
# [22] = Effective permeability across apical to basolateral side in human Caco2 cells; format: ADME, cell-based; settings: Caco-2, read-out: Peff
# [23] = Aqueous solubility of compound; format: physicochemical; settings: buffer
# [24] = AUC in Sprague-Dawley rat at 6 mg/kg, po administered via gavage using docusate sodium/methocel/water formulation by LC/MS/MS analysis; format: ADME, organism-based; settings: in vivo
# Method in brief: (§3)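 Rats were fasted overnight and gavaged with a suspension of spray-dried dispersion (10% w/w drug loading in 0.02:0.5:99.48 docusate/methocel/water), n = 3 per group. Serial EDTA plasma was taken predose to 24 h and assayed by LC/MS/MS. Analysis was noncompartmental: Cmax observed, AUC by linear/log trapezoids, F from dose-normalized PO versus IV AUC.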
# [25] = target: T2, Voltage-gated inwardly rectifying potassium channel KCNH2; test: Inhibition of human ERG by patch clamp assay
# [26] = target: Sodium channel protein type 5 subunit alpha (Homo sapiens, UniProt Q14524); test: Inhibition of Nav1.5 (unknown origin)
# [27] = Oral bioavailability in Sprague-Dawley rat at 6 mg/kg using docusate sodium/methocel/water formulation by LC/MS/MS analysis; format: ADME, organism-based; settings: in vivo; method in brief: as §3
# Homo sapiens = test: Toxicity in human up to 400 mg, po administered as single dose; settings: in vivo
# T2 sequence (Q12809 whole entry): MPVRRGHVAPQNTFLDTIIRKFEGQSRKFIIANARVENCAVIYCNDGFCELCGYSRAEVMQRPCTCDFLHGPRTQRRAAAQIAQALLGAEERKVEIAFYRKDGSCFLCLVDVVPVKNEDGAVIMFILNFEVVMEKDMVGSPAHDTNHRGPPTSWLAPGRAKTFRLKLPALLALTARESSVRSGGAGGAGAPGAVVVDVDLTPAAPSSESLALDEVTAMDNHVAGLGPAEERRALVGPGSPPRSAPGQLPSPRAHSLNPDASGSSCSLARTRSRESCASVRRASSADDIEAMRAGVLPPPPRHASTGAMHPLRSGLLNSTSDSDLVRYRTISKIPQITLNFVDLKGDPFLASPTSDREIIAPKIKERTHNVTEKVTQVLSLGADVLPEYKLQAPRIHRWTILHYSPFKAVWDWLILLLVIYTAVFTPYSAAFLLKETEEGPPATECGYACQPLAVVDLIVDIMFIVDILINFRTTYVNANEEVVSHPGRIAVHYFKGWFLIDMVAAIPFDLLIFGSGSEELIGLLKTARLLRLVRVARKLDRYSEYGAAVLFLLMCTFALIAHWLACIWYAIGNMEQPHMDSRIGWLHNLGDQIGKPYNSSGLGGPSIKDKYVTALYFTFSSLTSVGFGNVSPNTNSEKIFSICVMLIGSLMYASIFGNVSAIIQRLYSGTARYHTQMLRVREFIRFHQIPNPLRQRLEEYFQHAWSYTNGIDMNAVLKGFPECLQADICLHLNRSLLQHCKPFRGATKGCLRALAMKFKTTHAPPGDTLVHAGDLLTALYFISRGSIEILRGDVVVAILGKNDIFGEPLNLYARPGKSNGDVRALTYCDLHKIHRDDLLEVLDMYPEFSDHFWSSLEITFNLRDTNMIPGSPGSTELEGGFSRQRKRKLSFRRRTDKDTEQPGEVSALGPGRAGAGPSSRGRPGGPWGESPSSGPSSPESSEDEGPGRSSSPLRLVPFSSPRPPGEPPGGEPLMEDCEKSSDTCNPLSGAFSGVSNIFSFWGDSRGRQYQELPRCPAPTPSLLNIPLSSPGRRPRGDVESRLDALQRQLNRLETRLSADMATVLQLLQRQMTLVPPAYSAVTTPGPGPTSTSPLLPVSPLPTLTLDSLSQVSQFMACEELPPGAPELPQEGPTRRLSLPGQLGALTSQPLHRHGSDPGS
# Chain of Sodium channel protein type 5 subunit alpha (Q14524 whole entry): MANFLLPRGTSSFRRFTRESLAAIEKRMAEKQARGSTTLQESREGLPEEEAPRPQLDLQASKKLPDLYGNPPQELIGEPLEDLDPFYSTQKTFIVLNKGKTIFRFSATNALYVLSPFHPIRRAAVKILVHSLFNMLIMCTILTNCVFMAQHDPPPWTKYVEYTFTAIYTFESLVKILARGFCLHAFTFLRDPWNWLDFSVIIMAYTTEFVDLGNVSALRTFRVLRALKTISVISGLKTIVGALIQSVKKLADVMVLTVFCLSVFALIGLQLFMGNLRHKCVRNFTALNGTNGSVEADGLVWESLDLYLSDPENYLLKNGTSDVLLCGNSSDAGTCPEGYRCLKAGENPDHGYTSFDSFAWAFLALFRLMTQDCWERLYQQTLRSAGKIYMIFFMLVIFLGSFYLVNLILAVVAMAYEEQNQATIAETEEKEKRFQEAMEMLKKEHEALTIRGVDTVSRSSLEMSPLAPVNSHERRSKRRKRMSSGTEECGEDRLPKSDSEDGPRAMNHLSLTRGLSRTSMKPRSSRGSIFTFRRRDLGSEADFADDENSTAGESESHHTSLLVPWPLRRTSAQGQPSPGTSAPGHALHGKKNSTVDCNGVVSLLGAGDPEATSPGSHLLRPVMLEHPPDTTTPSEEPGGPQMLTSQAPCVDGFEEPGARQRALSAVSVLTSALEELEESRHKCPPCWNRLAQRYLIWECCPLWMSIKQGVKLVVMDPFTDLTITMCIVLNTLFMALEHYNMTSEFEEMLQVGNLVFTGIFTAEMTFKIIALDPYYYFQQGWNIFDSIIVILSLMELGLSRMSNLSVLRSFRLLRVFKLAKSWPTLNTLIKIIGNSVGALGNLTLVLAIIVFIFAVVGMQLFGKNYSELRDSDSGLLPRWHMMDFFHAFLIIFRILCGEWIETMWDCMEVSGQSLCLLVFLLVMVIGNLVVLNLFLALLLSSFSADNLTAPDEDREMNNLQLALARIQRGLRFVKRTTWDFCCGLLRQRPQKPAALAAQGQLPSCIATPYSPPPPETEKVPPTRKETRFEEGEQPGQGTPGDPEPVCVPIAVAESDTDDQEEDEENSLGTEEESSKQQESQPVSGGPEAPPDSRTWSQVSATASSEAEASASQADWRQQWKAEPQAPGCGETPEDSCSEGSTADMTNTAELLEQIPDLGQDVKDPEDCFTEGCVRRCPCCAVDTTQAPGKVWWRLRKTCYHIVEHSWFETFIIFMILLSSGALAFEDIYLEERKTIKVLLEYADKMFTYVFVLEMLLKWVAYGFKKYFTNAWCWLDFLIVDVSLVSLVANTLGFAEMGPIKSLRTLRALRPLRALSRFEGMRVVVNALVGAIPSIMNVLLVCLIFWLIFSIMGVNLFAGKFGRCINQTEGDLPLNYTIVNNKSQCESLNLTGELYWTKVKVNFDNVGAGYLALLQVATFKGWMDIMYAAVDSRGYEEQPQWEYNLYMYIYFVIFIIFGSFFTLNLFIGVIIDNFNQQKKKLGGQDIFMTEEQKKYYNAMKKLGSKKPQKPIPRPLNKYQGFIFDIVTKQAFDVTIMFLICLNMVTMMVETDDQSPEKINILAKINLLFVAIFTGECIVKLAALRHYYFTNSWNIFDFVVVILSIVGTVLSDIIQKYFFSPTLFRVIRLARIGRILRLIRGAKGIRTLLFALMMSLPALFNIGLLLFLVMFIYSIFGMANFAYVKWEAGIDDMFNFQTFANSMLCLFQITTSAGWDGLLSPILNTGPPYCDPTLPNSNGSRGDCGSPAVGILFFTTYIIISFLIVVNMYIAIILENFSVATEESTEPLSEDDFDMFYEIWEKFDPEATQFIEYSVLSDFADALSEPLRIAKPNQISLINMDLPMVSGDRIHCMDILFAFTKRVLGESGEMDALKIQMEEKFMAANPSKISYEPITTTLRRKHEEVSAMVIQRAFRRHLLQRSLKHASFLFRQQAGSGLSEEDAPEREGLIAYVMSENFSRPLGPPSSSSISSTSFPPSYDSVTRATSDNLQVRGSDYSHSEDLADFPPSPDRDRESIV
smiles,measurement,setting,value
CNC(=O)c1c(-c2ccc(F)cc2)oc2ccc(-c3cc(C(=O)NC4(c5ncccn5)CC4)ccc3C)c(F)c12 [BMS-929075],EC50,Hepatitis C virus [1],0.009 µM
same,half-life,[2],> 2 h
same,Papp,[3],97.2 ×10⁻⁶ cm/s
same,concentration at 6 h,[4],15.1 µM
same,IC50,Cytochrome P450 2C8,6.7 µM
same,half-life,[5],> 2 h
same,half-life,[6],> 2 h
same,IC50,[7],24 µM
same,Ratio,[8],10
same,Activity,Canis familiaris,Non-Toxic
same,logD,[9],5.09
same,clearance,[10],1.7 mL/min/kg
same,half-life,[11],4.7 h
same,Vd,[12],0.7 L/kg
same,Cmax,[13],7.5 µM
same,Activity,Hepatitis C virus [14],Active
same,bioavailability,[15],48%
same,EC50,Hepatitis C virus [16],0.115 µM
same,fraction unbound,[17],0.018
same,Ratio EC50,Hepatitis C virus [18],5.5
same,Ratio EC50,Hepatitis C virus [19],5.5
same,Activity,Hepatitis C virus [20],Active
same,fraction unbound,[21],0.019
same,Papp A→B,[22],> 10 ×10⁻⁶ cm/s
same,solubility,[23],< 1 µg/mL
same,AUC,[24],140 µM·h
same,IC50,[25],18 µM
same,inhibition (INH),[26],Not Active
same,bioavailability,[27],> 100%
same,Activity,Homo sapiens,Non-Toxic
